# Read-outs that look alike come from different tables or passages of the source.
# Key:
# murine CAR = settings: cited from earlier work
# (L343F)CAR:RXR = target: T1, (L343F)CAR:RXR (Mus musculus, UniProt O35627, L343F); assay: ITC, SRC1 peptide binding to; set-up: species or system murine (mCAR LBD), human (RXR LBD); settings: for ΔG / −TΔS / n (one-site binding model) / ΔH: SRC1 peptide binding, 25°C; for ΔG / −TΔS: pH 7.2; for n (one-site binding model) / ΔH: pH 7.2, average of at least three experiments ± SD
# T1 sequence (O35627 117-358 L343F): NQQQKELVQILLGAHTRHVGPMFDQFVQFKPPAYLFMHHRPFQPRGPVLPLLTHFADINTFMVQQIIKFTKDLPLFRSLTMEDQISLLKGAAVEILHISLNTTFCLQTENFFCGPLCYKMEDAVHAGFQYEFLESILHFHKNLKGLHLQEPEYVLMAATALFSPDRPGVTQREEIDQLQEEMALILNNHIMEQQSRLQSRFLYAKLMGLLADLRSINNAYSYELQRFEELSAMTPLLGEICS
# T1 sequence (P19793 225-462 partner limits assumed): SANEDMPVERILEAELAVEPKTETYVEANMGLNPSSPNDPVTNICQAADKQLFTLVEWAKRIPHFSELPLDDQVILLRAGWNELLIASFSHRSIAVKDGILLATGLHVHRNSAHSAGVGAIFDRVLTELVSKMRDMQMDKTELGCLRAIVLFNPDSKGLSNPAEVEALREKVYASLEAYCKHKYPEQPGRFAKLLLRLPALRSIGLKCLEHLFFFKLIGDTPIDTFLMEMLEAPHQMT
# (L343A)CAR:RXR = (L343A)CAR:RXR (Mus musculus, UniProt O35627, L343A); assay: ITC, SRC1 peptide binding to; set-up: species or system murine (mCAR LBD), human (RXR LBD); settings: for ΔG / −TΔS / n (one-site binding model) / ΔH: SRC1 peptide binding, 25°C; for ΔG / −TΔS: pH 7.2; for n (one-site binding model) / ΔH: pH 7.2, average of at least three experiments ± SD
# CAR:RXR [1] = target: T2, CAR:RXR (Mus musculus, UniProt O35627); assay: ITC, SRC1 box 2 peptide binding to wild-type CAR:RXR LBDs; set-up: species or system murine (mCAR LBD), human (RXR LBD); settings: for affinity of ligand-bound CAR:RXR for SRC1 coactivator (in words): saturating meclizine versus TCPOBOP
# RXR LBD within CAR:RXR = assay: differential amide HDX MS, RXR portion of CAR:RXR; set-up: species or system human; settings: 4°C, pH 8, 10–3600 seconds
# CAR:(W282F)RXR = assay: steady-state tryptophan fluorescence quenching, CAR:; assay type: binding, murine (mCAR LBD), human (RXR LBD); settings: 1.0 μM protein (Figure S2); excitation 295 nm; pH 8.0
# CAR:(W305F)RXR = assay: steady-state tryptophan fluorescence quenching, CAR:; assay type: binding, murine (mCAR LBD), human (RXR LBD); settings: 1.0 μM protein (Figure S2); excitation 295 nm; pH 8.0
# Method in brief: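 Human RXR LBD (residues 225–462) carrying W305F, co-expressed with CAR LBD in E. coli BL21(DE3) Gold (0.5 mM IPTG, 20 h, 20°C). Heterodimer purified by Ni-NTA, then size exclusion in 20 mM Tris-HCl pH 8.0, 250 mM NaCl, 2.5 mM EDTA, 5.0 mM DTT. Steady-state emission scanned 305–400 nm and compared with wild-type and W282F heterodimers at 340 nm.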
# mCAR = settings: LXRE response element, HepG2 cells; ref Huang et al., 2004; cited from earlier work
# CAR LBD within CAR:RXR = assay: differential amide HDX MS, CAR portion of CAR:RXR; set-up: species or system murine; settings: for HDX kinetics versus unliganded CAR:RXR (in words): 4°C, pH 8, 10–3600 seconds
# CAR:RXR [2] = target: T2, CAR:RXR; assay: effect of CAR ligands on 9-cis-retinoic acid; assay type: binding, murine (mCAR LBD), human (RXR LBD); settings: fluorescence quenching at 340 nm upon titrating 9c into CAR:RXR
# human CAR isoform = settings: ref Huang et al., 2004; cited from earlier work
# [3] = SRC1 peptide binding in the presence of meclizine (ten-fold excess), 25°C, pH 7.2
# [4] = SRC1 peptide binding in the presence of meclizine (ten-fold excess), 25°C, pH 7.2, average of at least three experiments ± SD
# [5] = residues 327–358 (H10, H11, H12)
# T2 sequence (O35627 117-358, other chains not shown): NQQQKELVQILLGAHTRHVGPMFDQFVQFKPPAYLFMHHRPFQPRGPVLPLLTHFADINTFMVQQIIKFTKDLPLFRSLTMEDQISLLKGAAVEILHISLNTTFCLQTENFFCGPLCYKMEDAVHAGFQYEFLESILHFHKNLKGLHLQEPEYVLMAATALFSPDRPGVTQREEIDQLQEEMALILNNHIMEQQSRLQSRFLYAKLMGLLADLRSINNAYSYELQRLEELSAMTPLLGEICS
# Sequence of (L343A)CAR:RXR (O35627 117-358 L343A, other chains not shown): as the sequence (O35627 117-358, other chains not shown) above, with L227A counted along it
compound,measurement,setting,value
"C[C@]12CC[C@@H](O)C[C@@H]1CC[C@@H]1[C@@H]2CC[C@]2(C)C=CC[C@@H]12 [androstenol, 5α-androst-16-en-3α-ol]",ligand function on murine CAR (in words),"murine CAR; androstane metabolites, ref Forman et al., 1998",physiological inverse agonist ligands of murine CAR
CC[C@H](C)[C@H](NC(=O)[C@H](CCCCN)NC(=O)[C@H](Cc1c[nH]cn1)NC(=O)[C@@H](N)CCCNC(=N)N)C(=O)N[C@@H](CC(C)C)C(=O)N[C@@H](Cc1c[nH]cn1)C(=O)N[C@@H](CCCNC(=N)N)C(=O)N[C@@H](CC(C)C)C(=O)N[C@@H](CC(C)C)C(=O)N[C@@H](CCC(N)=O)C(=O)N[C@@H](CCC(=O)O)C(=O)NCC(=O)N[C@@H](CO)C(=O)O [SRC1 peptide],affinity for coactivator and entropy (in words),"(L343F)CAR:RXR; (L343F)CAR:RXR, no ligand, versus wild-type complex",significantly greater affinity for coactivator and lower unfavorable entropy compared to the wild-type complex
same,ΔG,(L343F)CAR:RXR; L343F (androstenol),-30.5 kJ/mol
same,−TΔS,(L343F)CAR:RXR; L343F (androstenol),11.3 kJ/mol
same,n (one-site binding model),(L343F)CAR:RXR; L343F (androstenol),1.0 ± 0.04
same,ΔH,(L343F)CAR:RXR; L343F (androstenol),-41.8 ± 0.84 kJ/mol
same,ΔG,(L343F)CAR:RXR; L343F (no ligand),-34.3 kJ/mol
same,−TΔS,(L343F)CAR:RXR; L343F (no ligand),1.26 kJ/mol
same,n (one-site binding model),(L343F)CAR:RXR; L343F (no ligand),0.97 ± 0.05
same,ΔH,(L343F)CAR:RXR; L343F (no ligand),-35.6 ± 0.84 kJ/mol
same,unfavorable entropy (TΔS) of SRC1 peptide binding (in words),"(L343A)CAR:RXR; (L343A)CAR:RXR, no ligand",appreciably higher unfavorable entropy (TΔS)
same,affinity for SRC1 peptide (in words),"(L343A)CAR:RXR; (L343A)CAR:RXR, no ligand, versus wild-type CAR",lower than wild-type CAR
same,ΔG,(L343A)CAR:RXR; L343A (TCPOBOP),-32.6 kJ/mol
same,−TΔS,(L343A)CAR:RXR; L343A (TCPOBOP),15.5 kJ/mol
same,n (one-site binding model),(L343A)CAR:RXR; L343A (TCPOBOP),0.92 ± 0.14
same,ΔH,(L343A)CAR:RXR; L343A (TCPOBOP),-48.1 ± 3.3 kJ/mol
same,ΔG,(L343A)CAR:RXR; L343A (no ligand),-27.6 kJ/mol
same,−TΔS,(L343A)CAR:RXR; L343A (no ligand),16.7 kJ/mol
same,n (one-site binding model),(L343A)CAR:RXR; L343A (no ligand),1.0 ± 0.13
same,ΔH,(L343A)CAR:RXR; L343A (no ligand),-44.4 ± 2.1 kJ/mol
same,ΔG,CAR:RXR [1]; [3],-34.3 kJ/mol
same,−TΔS,CAR:RXR [1]; [3],7.11 kJ/mol
same,n (one-site binding model),CAR:RXR [1]; [4],0.95 ± 0.08
same,ΔH,CAR:RXR [1]; [4],-41.4 ± 1.3 kJ/mol
"Clc1cnc(Oc2ccc(Oc3ncc(Cl)cc3Cl)cc2)c(Cl)c1 [TCPOBOP, 1,4-bis[2-(3,5-dichloropyridyloxy)]benzene]",HDX kinetics of RXR versus unliganded CAR:RXR (in words),RXR LBD within CAR:RXR; RXR residues 416–432 (helix H10),significant reduction in HDX kinetics
same,tryptophan quenching of CAR:(W282F)RXR (in words),CAR:(W282F)RXR,strong dose-dependent increase in tryptophan quenching
same,transactivation by murine CAR (in words),"murine CAR; ref Tzameli et al., 2000",further enhanced
same,tryptophan fluorescence response of CAR:(W305F)RXR (in words),CAR:(W305F)RXR,no significant response
same,agonist response (in words),mCAR,stronger agonist response from CAR than meclizine
same,overall impact on conformational dynamics of CAR (in words),"CAR LBD within CAR:RXR; differential HDX, TCPOBOP compared with meclizine",broader and of greater magnitude than that of meclizine
same,HDX kinetics versus unliganded CAR:RXR (in words),"CAR LBD within CAR:RXR; residues 143–178 (helices H2′, H2″, parts of H3)",significant protection from exchange
same,HDX kinetics versus unliganded CAR:RXR (in words),CAR LBD within CAR:RXR; [5],most significant reductions in HDX behavior
same,"HDX exchange kinetics, residues 339–345 in CAR (in words)","CAR LBD within CAR:RXR; residues 339–345, CAR(TCPOBOP):RXR compared with CAR(meclizine):RXR",greater magnitude reduction in exchange kinetics
same,affinity of ligand-bound CAR:RXR for SRC1 coactivator (in words),CAR:RXR [1],higher affinity for coactivator than meclizine
same,effect on 9c binding to CAR:RXR (in words),CAR:RXR [2],do not appear to significantly affect 9-cis-retinoic acid (9c) binding to CAR:RXR
"Cc1cccc(CN2CCN(C(c3ccccc3)c3ccc(Cl)cc3)CC2)c1 (stereo not drawn) [meclizine, 1-[(4-chlorophenyl)(phenyl)methyl]-4-(3-methylbenzyl)piperazine]",HDX kinetics of RXR versus unliganded CAR:RXR (in words),RXR LBD within CAR:RXR; 84 regions of RXR,no significant differences in exchange kinetics in RXR
same,transactivation by murine CAR (in words),"murine CAR; ref Huang et al., 2004",further enhanced
same,function on human CAR (in words),human CAR isoform,inverse agonist
same,agonist response (in words),mCAR,mCAR agonist
same,HDX kinetics versus unliganded CAR:RXR (in words),CAR LBD within CAR:RXR; residues 228–245 (segment of β-sheet and H6),significantly protected to exchange
same,HDX kinetics versus unliganded CAR:RXR (in words),CAR LBD within CAR:RXR; [5],significantly protected to exchange
same,affinity of ligand-bound CAR:RXR for SRC1 coactivator (in words),CAR:RXR [1],affinity for coactivator is less than CAR(TCPOBOP)

# — publication PMC3032979 (Structure (London, England : 1993), 2011)
